Experiments:
[1] = biological target: Metabotropic glutamate receptor 7 (Rattus norvegicus, UniProt P35400); test: Effect on Metabotropic glutamate receptor 7
Method in brief: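 mGlu7-expressing CHO cells run in the forskolin (10 μM)/IBMX (1 mM) cAMP assay for 10 min, with cAMP measured by RIA as percent inhibition. Test ligand at 10 mM. For antagonism, 20 min preincubation, then ligand plus 1 mM (S)-AP4 as the agonist. Run at least twice in triplicate.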

[2] = biological target: Metabotropic glutamate receptor 4 (Rattus norvegicus, UniProt P31423); test: Effect on Metabotropic glutamate receptor 4
Method in brief: (§1)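 Stably transfected CHO cells (mGlu3, mGlu4a or mGlu6) incubated 10 min in PBS with ligand, 10 μM forskolin and 1 mM IBMX. cAMP measured by RIA; agonism taken as percent decrease of forskolin-induced cAMP versus control. For antagonism, 20 min preincubation with ligand in PBS/1 mM IBMX, then 10 min with ligand plus 30 μM (S)-Glu, forskolin and IBMX. EC50 ± SEM from at least two independent experiments in triplicate.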

[3] = biological target: Metabotropic glutamate receptor 3 (Rattus norvegicus, UniProt P31422); test: Effect on Metabotropic glutamate receptor 3; method in brief: as §1
[4] = biological target: Metabotropic glutamate receptor 5 (Rattus norvegicus, UniProt P31424); test: Effect on Metabotropic glutamate receptor 5
Method in brief: (§2)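 Stably transfected CHO cells grown in DMEM with 2 mM glutamine, 1% proline and 10% dialyzed FCS, at 37 °C in 5% CO2. Cells seeded 2 days before assay. Ligand tested at 1 mM, both alone and with 30 μM (S)-Glu. Each experiment run at least twice in triplicate.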

[5] = biological target: Metabotropic glutamate receptor 6 (Rattus norvegicus, UniProt P35349); test: Effect on Metabotropic glutamate receptor 6; method in brief: as §1
[6] = biological target: Metabotropic glutamate receptor 1 (Rattus norvegicus, UniProt P23385); test: Effect on Metabotropic glutamate receptor 1
Method in brief: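 CHO cells stably expressing mGlu1a, plated two days before assay and labelled with [3H]inositol (2 μCi/mL) for 24 h. Ligand given in PBS–LiCl for 20 min; read-out is 3H mono-, bis- and tris-inositol phosphates separated by ion exchange, expressed as fold increase over control. For antagonism, a 20 min ligand preincubation was followed by ligand plus 30 μM (S)-Glu. At least two experiments, each in triplicate.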

Glutamate NMDA receptor = test: Inhibitory activity against N-methyl-D-aspartate glutamate receptor; format: protein-complex assay
[7] = biological target: Metabotropic glutamate receptor 2 (Rattus norvegicus, UniProt P31421); test: Effect on Metabotropic glutamate receptor 2; method in brief: as §2
Sequence of Metabotropic glutamate receptor 2 (P31421 whole entry): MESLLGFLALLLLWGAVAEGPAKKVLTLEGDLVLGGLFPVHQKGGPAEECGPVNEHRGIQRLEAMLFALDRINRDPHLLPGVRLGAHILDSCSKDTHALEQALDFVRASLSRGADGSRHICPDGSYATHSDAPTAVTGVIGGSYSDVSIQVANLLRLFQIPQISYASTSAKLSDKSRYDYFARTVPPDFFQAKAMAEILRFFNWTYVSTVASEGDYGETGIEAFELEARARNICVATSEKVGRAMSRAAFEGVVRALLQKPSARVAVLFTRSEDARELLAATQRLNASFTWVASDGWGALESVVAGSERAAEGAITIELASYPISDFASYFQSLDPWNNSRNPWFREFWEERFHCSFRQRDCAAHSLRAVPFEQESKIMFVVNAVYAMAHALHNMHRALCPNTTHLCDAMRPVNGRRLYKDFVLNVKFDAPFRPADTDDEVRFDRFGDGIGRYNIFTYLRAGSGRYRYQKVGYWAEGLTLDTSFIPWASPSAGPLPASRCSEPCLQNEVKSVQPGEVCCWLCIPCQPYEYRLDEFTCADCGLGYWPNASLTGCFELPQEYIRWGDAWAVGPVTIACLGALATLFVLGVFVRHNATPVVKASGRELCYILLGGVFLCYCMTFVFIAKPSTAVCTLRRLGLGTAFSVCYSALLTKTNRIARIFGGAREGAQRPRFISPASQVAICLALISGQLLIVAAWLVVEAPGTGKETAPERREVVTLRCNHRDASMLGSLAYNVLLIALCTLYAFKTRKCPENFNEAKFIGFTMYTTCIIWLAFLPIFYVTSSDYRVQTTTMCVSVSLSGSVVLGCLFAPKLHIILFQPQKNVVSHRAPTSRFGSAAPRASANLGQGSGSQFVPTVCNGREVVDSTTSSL

Sequence of Metabotropic glutamate receptor 1 (P23385 whole entry): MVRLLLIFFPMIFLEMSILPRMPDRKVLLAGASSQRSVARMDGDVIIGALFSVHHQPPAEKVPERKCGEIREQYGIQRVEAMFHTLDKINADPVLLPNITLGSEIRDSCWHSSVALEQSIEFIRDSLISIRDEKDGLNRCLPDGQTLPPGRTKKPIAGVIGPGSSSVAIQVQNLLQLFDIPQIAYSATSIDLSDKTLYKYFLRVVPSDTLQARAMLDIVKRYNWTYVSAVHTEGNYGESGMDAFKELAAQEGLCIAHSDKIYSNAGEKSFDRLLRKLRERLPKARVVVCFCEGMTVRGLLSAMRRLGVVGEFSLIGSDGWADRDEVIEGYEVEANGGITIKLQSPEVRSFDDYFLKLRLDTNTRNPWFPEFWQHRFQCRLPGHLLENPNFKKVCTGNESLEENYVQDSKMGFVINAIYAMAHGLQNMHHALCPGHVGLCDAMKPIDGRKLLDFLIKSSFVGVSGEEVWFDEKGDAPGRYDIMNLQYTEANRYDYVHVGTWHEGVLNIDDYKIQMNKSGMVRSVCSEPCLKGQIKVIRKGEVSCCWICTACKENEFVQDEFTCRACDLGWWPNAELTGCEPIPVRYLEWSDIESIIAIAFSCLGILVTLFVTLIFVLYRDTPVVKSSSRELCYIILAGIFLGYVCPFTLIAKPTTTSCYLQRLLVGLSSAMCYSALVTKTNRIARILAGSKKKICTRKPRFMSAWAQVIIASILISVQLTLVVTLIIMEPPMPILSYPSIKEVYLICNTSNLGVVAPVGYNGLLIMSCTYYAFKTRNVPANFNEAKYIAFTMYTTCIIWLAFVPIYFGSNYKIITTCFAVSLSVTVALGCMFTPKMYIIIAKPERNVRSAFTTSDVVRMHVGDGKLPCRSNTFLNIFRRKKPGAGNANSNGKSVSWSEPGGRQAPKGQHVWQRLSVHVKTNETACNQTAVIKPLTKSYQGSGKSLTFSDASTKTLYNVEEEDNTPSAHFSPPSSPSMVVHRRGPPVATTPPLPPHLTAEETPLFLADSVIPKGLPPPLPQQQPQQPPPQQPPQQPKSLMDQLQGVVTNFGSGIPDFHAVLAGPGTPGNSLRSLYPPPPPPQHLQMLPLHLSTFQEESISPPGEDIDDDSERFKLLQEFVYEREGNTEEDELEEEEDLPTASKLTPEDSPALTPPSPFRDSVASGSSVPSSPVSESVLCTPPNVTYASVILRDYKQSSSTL
Sequence of Metabotropic glutamate receptor 5 (P31424 whole entry): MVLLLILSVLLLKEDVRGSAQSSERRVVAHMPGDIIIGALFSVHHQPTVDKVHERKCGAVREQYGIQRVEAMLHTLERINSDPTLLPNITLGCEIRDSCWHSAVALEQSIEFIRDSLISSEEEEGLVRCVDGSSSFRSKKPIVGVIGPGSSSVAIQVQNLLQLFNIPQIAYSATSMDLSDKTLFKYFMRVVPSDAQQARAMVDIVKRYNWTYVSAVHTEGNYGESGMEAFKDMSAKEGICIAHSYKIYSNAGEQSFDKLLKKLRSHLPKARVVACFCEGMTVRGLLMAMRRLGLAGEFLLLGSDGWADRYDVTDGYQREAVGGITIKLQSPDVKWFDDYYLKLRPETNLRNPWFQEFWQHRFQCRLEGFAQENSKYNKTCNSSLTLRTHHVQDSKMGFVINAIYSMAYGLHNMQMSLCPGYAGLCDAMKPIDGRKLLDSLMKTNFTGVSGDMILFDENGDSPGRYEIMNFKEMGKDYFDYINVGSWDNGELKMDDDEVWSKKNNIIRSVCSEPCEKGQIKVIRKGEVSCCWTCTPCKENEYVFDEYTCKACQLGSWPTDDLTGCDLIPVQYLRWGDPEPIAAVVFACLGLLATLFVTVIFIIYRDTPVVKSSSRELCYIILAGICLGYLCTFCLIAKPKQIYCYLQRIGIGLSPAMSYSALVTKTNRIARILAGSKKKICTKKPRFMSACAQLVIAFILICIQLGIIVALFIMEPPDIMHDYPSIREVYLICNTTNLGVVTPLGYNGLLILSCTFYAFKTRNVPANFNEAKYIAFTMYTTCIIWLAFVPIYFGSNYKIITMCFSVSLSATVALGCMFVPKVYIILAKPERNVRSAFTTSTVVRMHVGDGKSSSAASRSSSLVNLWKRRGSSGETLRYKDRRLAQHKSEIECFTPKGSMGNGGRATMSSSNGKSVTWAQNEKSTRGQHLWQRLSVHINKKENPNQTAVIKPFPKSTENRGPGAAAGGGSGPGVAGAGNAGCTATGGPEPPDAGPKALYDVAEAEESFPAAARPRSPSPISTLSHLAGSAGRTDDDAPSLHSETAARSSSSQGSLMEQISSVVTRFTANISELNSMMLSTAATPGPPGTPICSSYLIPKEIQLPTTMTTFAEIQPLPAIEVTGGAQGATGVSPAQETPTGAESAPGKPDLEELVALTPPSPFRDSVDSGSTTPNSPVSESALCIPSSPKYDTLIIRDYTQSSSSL
Sequence of Metabotropic glutamate receptor 6 (P35349 whole entry): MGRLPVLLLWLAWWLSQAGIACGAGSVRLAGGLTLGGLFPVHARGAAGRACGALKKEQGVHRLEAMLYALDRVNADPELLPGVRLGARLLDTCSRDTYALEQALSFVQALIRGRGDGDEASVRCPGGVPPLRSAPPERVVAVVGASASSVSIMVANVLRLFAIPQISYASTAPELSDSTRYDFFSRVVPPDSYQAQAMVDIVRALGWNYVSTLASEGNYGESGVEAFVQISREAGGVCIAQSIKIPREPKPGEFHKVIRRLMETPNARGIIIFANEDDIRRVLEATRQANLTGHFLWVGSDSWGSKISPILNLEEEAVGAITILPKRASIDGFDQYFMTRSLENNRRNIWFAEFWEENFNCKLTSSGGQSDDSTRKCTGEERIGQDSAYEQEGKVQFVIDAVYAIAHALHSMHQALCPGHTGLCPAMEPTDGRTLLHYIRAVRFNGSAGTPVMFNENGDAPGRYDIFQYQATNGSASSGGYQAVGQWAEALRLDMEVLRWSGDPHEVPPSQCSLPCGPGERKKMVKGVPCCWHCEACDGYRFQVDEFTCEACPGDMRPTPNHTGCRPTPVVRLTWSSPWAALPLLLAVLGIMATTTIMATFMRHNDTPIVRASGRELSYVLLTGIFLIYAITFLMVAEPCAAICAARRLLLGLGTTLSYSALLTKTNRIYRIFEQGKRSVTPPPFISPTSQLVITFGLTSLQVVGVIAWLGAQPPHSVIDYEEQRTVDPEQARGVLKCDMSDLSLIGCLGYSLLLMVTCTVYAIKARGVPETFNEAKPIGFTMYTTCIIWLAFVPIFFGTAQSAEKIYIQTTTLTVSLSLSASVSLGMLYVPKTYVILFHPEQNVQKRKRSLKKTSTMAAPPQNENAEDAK
Sequence of Metabotropic glutamate receptor 4 (P31423 whole entry): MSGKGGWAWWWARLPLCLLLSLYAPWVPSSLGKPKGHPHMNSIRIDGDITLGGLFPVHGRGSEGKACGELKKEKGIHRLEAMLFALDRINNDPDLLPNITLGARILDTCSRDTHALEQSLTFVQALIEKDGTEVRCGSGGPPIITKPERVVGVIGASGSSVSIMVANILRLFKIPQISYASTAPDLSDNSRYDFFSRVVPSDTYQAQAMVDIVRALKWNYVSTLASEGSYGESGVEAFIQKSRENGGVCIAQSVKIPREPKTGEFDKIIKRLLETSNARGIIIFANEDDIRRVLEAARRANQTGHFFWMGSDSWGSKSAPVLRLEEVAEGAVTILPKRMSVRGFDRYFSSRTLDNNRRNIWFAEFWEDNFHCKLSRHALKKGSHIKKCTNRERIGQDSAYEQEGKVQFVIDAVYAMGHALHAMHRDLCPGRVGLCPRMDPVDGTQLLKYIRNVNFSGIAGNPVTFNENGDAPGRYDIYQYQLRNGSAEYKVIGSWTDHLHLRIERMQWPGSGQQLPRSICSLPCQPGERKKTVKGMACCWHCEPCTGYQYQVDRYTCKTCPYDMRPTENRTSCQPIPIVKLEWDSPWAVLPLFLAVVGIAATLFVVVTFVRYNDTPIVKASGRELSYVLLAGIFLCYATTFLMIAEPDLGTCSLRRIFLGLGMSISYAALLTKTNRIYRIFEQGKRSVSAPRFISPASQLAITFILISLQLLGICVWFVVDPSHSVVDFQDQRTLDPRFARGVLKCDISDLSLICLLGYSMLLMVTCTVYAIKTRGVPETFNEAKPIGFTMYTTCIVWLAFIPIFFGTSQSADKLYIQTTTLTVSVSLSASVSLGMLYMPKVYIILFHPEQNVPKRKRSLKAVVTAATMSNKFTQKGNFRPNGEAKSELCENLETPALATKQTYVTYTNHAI

| SMILES | EC50 [1] | EC50 [2] | EC50 [3] | EC50 [4] | EC50 [5] | EC50 [6] | IC50 (Glutamate NMDA receptor) | EC50 [7] |
| --- | --- | --- | --- | --- | --- | --- | --- | --- |
| N[C@H](CCC(=O)O)C(=O)O [D-GLUTAMATE] | 5400 µM | 12 µM | 9 µM | – | – | – | – | – |
| Cc1o[nH]c(=O)c1CC[C@@H](N)C(=O)O | > 5000 µM | > 1000 µM | > 1000 µM | > 1000 µM | > 1000 µM | > 1000 µM | 131 µM | > 1000 µM |
| N[C@H](CCCC(=O)O)C(=O)O | – | – | – | – | > 1000 µM | > 1000 µM | – | > 1000 µM |
| N[C@@H](CCP(=O)(O)O)C(=O)O | 252 µM | 0.91 µM | – | > 1000 µM | 0.57 µM | 1000 µM | – | 1000 µM |
| Cc1onc(O)c1CCC(N)C(=O)O (stereo not given) | – | > 3000 µM | – | – | 82 µM | > 1000 µM | – | > 1000 µM |
| N[C@@H](CCCC(=O)O)C(=O)O [(S)-2-AMINOADIPIC ACID] | – | > 3000 µM | – | – | 140 µM | > 1000 µM | – | 35 µM |
| Cc1onc(O)c1CC[C@H](N)C(=O)O | > 5000 µM | > 1000 µM | > 1000 µM | > 1000 µM | 58 µM | > 1000 µM | – | > 1000 µM |

From ChEMBL document CHEMBL1130227, “(S)-homo-AMPA, a specific agonist at the mGlu6 subtype of metabotropic glutamic acid receptors” (J Med Chem, 1997)
